Compounds with a hit are over-represented: about 9.2% of the library has one in this group of screens.
Autophagy HCS: modulators of autophagy; MEF GFP-LC3 puncta imaging; test concentration mostly 10 µM; calls only at 10 µM (by protocol); actives 0.98% (n = 190,000); AID 463193;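 active = percentage of spot-positive cells more than 3 SD above its plate mean, without a fluorescence outlier flag or 80% toxicity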
Dynein cargo inh: blocks dynein driven cargo transport along microtubules. AID 1381. actives 0.47% (n = 220,000). 3617.4 mouse cells, GR-EGFP nuclear translocation imaging; test concentration mostly 20 µM; stimulated with dexamethasone, 1 µM; stronger effect = lower value. z-score, hits read low;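 active = plate z-score of nuclear minus cytoplasmic receptor signal below a set negative limit, without overly bright fluorescence or cell loss, cut at about -3.5 in these data, passing the limit was not always enough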;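 also: z-score of nuclear minus cytoplasmic ring GR-EGFP intensity difference per well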
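Buffer or medium: tetracycline-free induction medium containing charcoal-stripped FBS / Reagent: dexamethasone agonist, 1.0 µM final, for 30 min / Technique: automated 10x imaging of fixed Hoechst-stained cells / Times: induction 48 h, compound 1 h, agonist 30 min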
L major viab: reduces viability of Leishmania major promastigotes. resazurin fluorescence viability. inhibition, % at 10 µM. actives 9% (n = 200,000); in the data active = inhibition above about 50%;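 also: promastigotes grown with compound for 44 hours at 28 °C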
bCat KO growth: beta-catenin-lacking colon tumor cell growth suppression | actives 1.5% (n = 140,000) | HCT116 beta-catenin knockout viability, CellTiter-Glo, 60 h; stronger effect = lower value | viability, % at 10 µM;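 active = viability at or under a set limit, the compound median less 4 SD, cut at about 6% in these data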
HCT116 PTEN-null: PTEN-deleted cell growth suppression. HCT116 PTEN-null viability, CellTiter-Glo, 60 h; stronger effect = lower value. viability, % at 10 µM. actives 1.2% (n = 140,000). AID 827;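 active = viability at or below a set limit, 4 SD under the median of all tested compounds, cut at about 3.7% in these data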;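 also: PTEN knockout HCT116 line with beta catenin targeted HCT116 as companion control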
Hits are given with their value; i = inactive; nt = no result shown; + = active, no number.

SMILES	Autophagy HCS	Dynein cargo inh	L major viab	bCat KO growth	HCT116 PTEN-null
CC1CCN(c2nc3ccccc3nc2N2CCC(C)CC2)CC1	i	i	i	i	i
CCCCN(CC)Cc1ccc(CNC(=O)Nc2ccc(Cl)cc2)o1	i	i	98	nt	nt
CC(C)N1CCN(Cc2ccsc2)CC1CCO (stereo not drawn)	i	i	i	nt	nt
Oc1ccc2ccc3[nH]cnc3c2c1	nt	i	nt	nt	nt
CCOC(=O)c1oc2ccc(Br)cc2c1NC(=O)CN1CCN(C)CC1	i	i	i	4.4	i
COc1ccc(C2N(S(=O)(=O)c3ccccc3)CCN2S(=O)(=O)c2ccc(C)cc2)cc1 (stereo not drawn)	i	i	100	i	i
CN1CCN(C(=S)NCCc2ccccc2)CC1	i	i	i	i	i
CCOC(=O)c1sc2ncn(C(CC)C(=O)OCC)c(=O)c2c1C (stereo not drawn)	i	i	99	i	i
CNC(=S)Nc1ccc(C23CC4CC(CC(C4)C2)C3)cc1	i	i	51	i	i
CCOc1ccc(NC(=O)CCCN2C(=S)NC(C)(C)CC2C)cc1 (stereo not drawn)	i	i	59	i	i
CC(C)c1ccc(NC(=O)CSc2nc(-c3ccccc3F)nc3nc[nH]c23)cc1	i	i	i	i	i
COc1ccc(OCCCC(=O)Nc2nc(-c3ccccn3)cs2)cc1	i	i	100.5	nt	nt
CCCCCCCCCOC(=O)C[n+]1csc(CCO)c1C	i	i	97.9	i	i
Brc1ccc(-c2ccc(/C=N/Nc3nc(N4CCOCC4)nc(N4CCOCC4)n3)o2)cc1	+	i	i	nt	nt
COc1ccc(-c2cc3ccccc3oc2=O)cc1NC(=O)c1ccc([N+](=O)[O-])o1	i	i	85.1	i	i
Cc1ccc(NC(=O)C(Nc2ccccc2)c2ccccc2)cc1 (stereo not drawn)	i	i	88	i	i
CCNc1nc(NC(C)(C)C)nc(N2CCCCC2)n1	i	i	95	nt	nt
O=c1[nH]c2ccccc2n1C1=CCNCC1	nt	i	nt	nt	nt
CCCCCCCN=CC1=C(O)CC(c2ccccc2)CC1=O (stereo not drawn)	i	i	i	i	i
Cc1ccc2oc(-c3ccc(NC(=O)CC(C)C)cc3)nc2c1	i	i	i	i	i
COCC(=O)NC1CC2CCCC(C1)N2Cc1ccccc1 (stereo not drawn)	i	i	i	i	i
Cc1ccc(C(=O)N/C(=C\c2ccc(C(C)C)cc2)C(=O)NCCCN2CCOCC2)cc1	i	i	66.5	i	i
CCOC(=O)c1cc(-c2ccc(F)cc2)n(CCC(=O)NC2CCN(Cc3ccccc3)CC2)c1C	i	i	80	nt	nt
COc1cc2c(cc1OC)C1(CCCCC1)CN(C)C2	nt	i	nt	nt	nt
O=C(N/N=C/c1cc(Cl)cc([N+](=O)[O-])c1O)NC12CC3CC(CC(C3)C1)C2	i	i	i	i	i
SMILES	Autophagy HCS	Dynein cargo inh	L major viab	bCat KO growth	HCT116 PTEN-null
Cc1cc(C)cc(OCC(=O)N2N=C(c3cccnc3)CC2(O)C(F)(F)F)c1 (stereo not drawn)	i	i	i	i	i
COc1ccc(-n2c(SCC(=O)N3CCOCC3)nnc2C(C)N2CCCCC2)cc1 (stereo not drawn)	nt	i	nt	nt	nt
CC1(C)C2CC=C(/C=N/NC(=S)NCCc3ccccc3)C1C2 (stereo not drawn)	i	i	87	nt	nt
COc1cc(OC)cc(C(=O)N[C@H](C(=O)NC23CC4CC(CC(C4)C2)C3)C(C)C)c1	i	i	64.3	i	i
Clc1ccc(OCCOCCN2CCc3ccccc3C2)c(Cl)c1	i	i	88.0	i	i
COCCOC(=O)C1=C(N)OC2=C(C(=O)CC(C)(C)C2)C1c1cccnc1 (stereo not drawn)	i	i	82	i	i
O=C(c1cc2cc([N+](=O)[O-])ccc2oc1=O)N1CCOCC1	i	i	i	nt	nt
CCOC(=O)c1ccc(Nc2ncnc3ccc(C)cc23)cc1	i	i	i	i	i
COC(=O)c1cc(OC)c(OC)cc1NC(=S)N1CCN(c2ccccn2)CC1	i	i	i	nt	nt
CCOc1ccccc1CNC(=O)c1cn(C)c(=O)c2c1c1ccccc1n2C	i	i	i	nt	nt
Cc1nn(-c2ccccc2)c(Cl)c1/C=N/NC(=O)c1cccnc1	i	i	i	i	i
COc1ccc(/C=C/C(=O)c2c(O)ccc3c(C)cc(=O)oc23)cc1	i	i	88	i	i
CC(C)N(Cc1ccccc1)C(=O)CSc1nccn1C	+	i	i	nt	nt
COc1cccc(CN2CCN(CCc3ccccc3)C(CCO)C2)c1OC (stereo not drawn)	i	i	i	nt	nt
O=S(=O)(c1cccc(C(F)(F)F)c1)N1CCN(C(=S)NC2CC2)CC1	i	i	54.6	i	i
c1ccc(-c2cn(-c3ccccc3)c3ncnc(N4CCCCC4)c23)cc1	i	i	i	nt	nt
NC(=S)N/N=C/c1ccc(-c2cc(Cl)c(Cl)cc2Cl)o1	i	i	78.1	nt	nt
Cc1nnn(C23CC4CC(CC(CC(=O)Nc5ccc(C)c(Cl)c5)(C4)C2)C3)n1	i	i	94.9	i	i
O=C(O)c1ccc(/C=C/c2ccc3cccc(O)c3n2)cc1	i	i	i	nt	nt
c1coc(CNc2c3c(nc4ccccc24)CCC3)c1	i	i	88	i	i
BrC(/C=N/N1CCN(Cc2ccccc2)CC1)=C/c1ccccc1	nt	i	nt	nt	nt
COc1cccc(N2CCN(c3ncnc4c3cnn4-c3ccc(C)cc3C)CC2)c1	+	i	i	1.7	3.1
COc1ccccc1C(c1nnnn1CCc1ccccc1)N1CCN(c2ccccc2)CC1 (stereo not drawn)	i	i	i	i	i
CNc1ccc(Br)cc(C(=O)/C=C/c2ccc(OC)cc2)c1=O	i	i	i	i	i
O=C(CN1C(=O)c2ccccc2C1=O)N1CCN(C2c3ccccc3-c3ccccc32)CC1	i	i	i	i	i
SMILES	Autophagy HCS	Dynein cargo inh	L major viab	bCat KO growth	HCT116 PTEN-null
Cc1[nH]nc2c1-c1nc3ccccc3nc1C(C)(C)C2	i	i	i	i	i
N#CC1=C(N)OC2=C(C(=O)CC(c3ccccc3)C2)C1c1cccnc1 (stereo not drawn)	i	i	93	i	i
O=C(Nc1ccc(CN2CCOCC2)cc1)c1ccc(-c2ccc(Br)cc2)o1	i	i	83	i	i
Cc1cccc(OCC(=O)NNC(=O)C2CCCCC2C(=O)O)c1 (stereo not drawn)	i	i	i	i	i
CCN(CC(=O)Nc1ccc2c(c1)OCCO2)CC(=O)Nc1ccc2c(c1)OCO2	i	i	i	nt	nt
COC(=O)C1=C(C)N(CCCC(=O)O)C(=O)NC1c1cccs1 (stereo not drawn)	i	i	i	0.4	0.5
CCOC(=O)C1=C(Nc2ccccc2)CC(C)(O)C(C(=O)OCC)C1c1ccccc1 (stereo not drawn)	i	i	i	i	i
CCCC(=O)Nc1ccc(Cl)c(NC(=S)NC(=O)C(C)C)c1	i	i	100.0	nt	nt
CN(C)C(=O)c1ccc2c(c1[N+](=O)[O-])C(=O)c1ccccc1C2=O	i	i	i	2.0	1.7
CCc1ccc2[nH]c(=O)c(C3C(C#N)=C(N)Oc4c3ccc3cccnc43)cc2c1 (stereo not drawn)	i	i	i	i	i
OCC1(Cc2ccc(Cl)cc2)CCN(Cc2ccc3nsnc3c2)CC1	i	i	88	nt	nt
CNCC(C)COc1ccccc1OCc1ccccc1 (stereo not drawn)	i	i	99	i	i
CC1(NC(=O)Nc2ccccc2)CCS(=O)(=O)C1 (stereo not drawn)	nt	i	nt	nt	nt

Assay outcomes (PubChem)
